Screens deposited in PubChem by several laboratories.
A selection: hits, their analogues and other compounds. The true share with any hit is near 3.8%.
RGS4 block: RGS4 inhibitors, primary screen, cell-based, HEK293 M3R inducible RGS4, calcium flux; Regulator of G-protein signaling 4 (Homo sapiens), P49798; Fluo-4 calcium flux; stronger effect = higher value; triggered by carbachol at its EC20; B-score at 10 µM; 310,000 tested, 0.45% active; AID 463165, 2010;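 active = B-score, a plate-corrected calcium signal, over three deviations above library mean, with baseline fluorescence within five deviations of library mean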;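 also: RGS4 expression induced by doxycycline in cells with stable M3 receptor; B-score is computed from the integrated fluorescence ratio over baseline after carbachol; higher B-score means a larger calcium signal and so more RGS4 inhibition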
Target sequence (P49798 whole entry, looked up): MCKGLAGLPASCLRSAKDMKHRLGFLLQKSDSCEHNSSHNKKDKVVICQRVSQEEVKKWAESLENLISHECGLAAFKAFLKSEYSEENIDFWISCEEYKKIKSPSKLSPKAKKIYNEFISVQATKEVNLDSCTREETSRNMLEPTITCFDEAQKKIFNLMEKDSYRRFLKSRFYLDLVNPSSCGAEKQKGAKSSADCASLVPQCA
MrgX1 antag: antagonists of human MrgX1 receptor, primary screen, HEK293 cells, Fluo-4 calcium flux | B-score at 10 µM | 310,000 tested, 1.3% active | Mas-related G-protein coupled receptor member X1 (Homo sapiens), Q96LB2 | BAM8-22 antagonism; stronger effect = lower value;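 active = calcium-response B-score plate-corrected more than 3 library SD below zero, starting fluorescence within 5 deviations, no agonist response on first addition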;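 also: peak minus trough fluorescence over baseline after final BAM8-22 challenge near maximal dose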
Target sequence (Q96LB2 whole entry, looked up): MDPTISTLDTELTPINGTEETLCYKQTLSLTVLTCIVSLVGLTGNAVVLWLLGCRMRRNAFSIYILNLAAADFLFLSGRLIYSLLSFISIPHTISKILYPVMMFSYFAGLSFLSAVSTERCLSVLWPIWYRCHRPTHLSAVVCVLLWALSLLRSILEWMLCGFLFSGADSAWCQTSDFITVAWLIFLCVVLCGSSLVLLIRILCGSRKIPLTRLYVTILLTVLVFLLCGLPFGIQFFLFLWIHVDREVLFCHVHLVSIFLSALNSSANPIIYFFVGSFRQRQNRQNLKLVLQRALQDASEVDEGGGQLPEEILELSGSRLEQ
MrgX1 allo act: positive allosteric modulators of MrgX1, primary screen, HEK293 cells, Fluo-4 calcium flux; Mas-related G-protein coupled receptor member X1 (Homo sapiens), Q96LB2; FDSS; stronger effect = higher value; B-score at 10 µM; 310,000 tested, 0.63% active;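 active = plate-corrected calcium response at least 3 library SD above typical, normal starting fluorescence, not activating the receptor alone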;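 also: compound read alongside a low EC10 to EC30 dose of BAM8-22 agonist; peak minus trough fluorescence over baseline measured at the second addition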
MrgX1 agonist: agonists of human MrgX1 receptor, primary screen, HEK293 cells, Fluo-4 calcium flux | Mas-related G-protein coupled receptor member X1 (Homo sapiens), Q96LB2 | B-score at 10 µM | 310,000 tested, 0.44% active | AID 588627, 2011 | Fluo-4 calcium fluorescence, agonist mode; stronger effect = higher value;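 active = calcium response B-score plate-corrected fluorescence ratio at least 3 library SD, with starting fluorescence B-score inside 5 SD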
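Assay system: MrgX1-expressing HEK293 cells / Amount: fifteen thousand cells per well / Doses: test compound in the initial addition of three / Timing: cells plated overnight, dye loaded 0.5 h 37 °C, 0.5 h room temperature / Technique: kinetic calcium dye fluorescence, Fluo-4 NW / Control set: positive and negative controls per plate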
Hep lipid drop: inhibitors of hepatocyte lipid droplet formation, primary screen, imaging, high-throughput imaging, BODIPY stain | AML12 mouse hepatocytes, oleate lipid droplets | inhibition, % at 6.5 µM | 240,000 tested, 0.4% active;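 active = lipid droplet intensity inhibited by at least 50%, with more than 500 cells counted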
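System: AML12 hepatocytes (mouse). Probe or stimulus: oleic acid at 100 µM to induce lipid droplet formation. Times: overnight treatment with compound plus oleate. Detection: Image-based BODIPY and DAPI two-channel analysis. Evaluation: percent inhibition of filter-corrected integrated lipid droplet intensity per well.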
RGS4 act: RGS4 potentiators or activators, primary screen, cell-based, HEK293 M3R inducible RGS4, calcium flux; carbachol calcium flux Fluo4; stronger effect = lower value; B-score at 10 µM; 310,000 tested, 0.92% active;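 active = B-score of the integrated calcium signal more than 4 SD below the library mean, with starting fluorescence not abnormally high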;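 also: negative B-score means reduced calcium response which marks RGS4 activation or potentiation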
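Reagent: ECmax carbachol challenge; Test system: M3R-expressing HEK293 line, RGS4 induced by doxycycline; Schedule: overnight RGS4 induction, 30 min dye load 37 °C, 20 min compound RT; Detection: calcium dye Fluo4 fluorescence; Read-out: Agonist-evoked peak-minus-minimum fluorescence over baseline, integrated ratio, B score.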
MrgX1 ant reconf: MrgX1 receptor antagonists, duplicate retest, confirmation, HEK293 cells, Fluo-4 calcium flux | remaining BAM8-22 calcium response % of control (stronger effect = lower value), % at 10 µM | BAM8-22 calcium flux; stronger effect = lower value | shares compounds with MrgX1 antag | 2,300 tested, 19% active | AID 602420, 2012;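 active = remaining agonist calcium response no higher than 100% minus 3 SD of agonist-only control wells, with starting fluorescence near control levels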;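 also: agonist BAM8-22 given at a near maximal EC90 to ECmax level; peak minus minimum fluorescence divided by baseline after agonist addition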
HEK293 Ca flux: nonspecific calcium signal in parental HEK293, confirmation, counter-screen for MrgX1 antagonist project, parental HEK293 cells, Fluo-4 calcium flux | shares compounds with MrgX1 antag | Fluo-4 calcium fluorescence, FDSS | fluorescence ratio F(max-min)/F0 at 10 µM | 4,000 tested, 2% active | AID 624111, 2012;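 active = duplicate-averaged calcium fluorescence ratio at least three times the standard deviation of buffer wells, a nonspecific response in parental cells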
HEK293 Ca counter: calcium response in parental HEK293 cells, primary screen, counter-screen for MrgX1 allosteric activator project, cell-based, Fluo-4 calcium flux, duplicate | 4,000 tested, 0.4% active | AID 624114, 2012 | shares compounds with MrgX1 antag | fluorescence ratio F(max-min)/F0 at 10 µM | Fluo-4 fluorescence ratio; stronger effect = higher value;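 active = calcium fluorescence ratio, averaged over duplicates, at least 3 SD of the buffer-well ratio, meaning a nonspecific response in receptor-free cells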;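 also: untransfected parental HEK293 lacking MrgX1 used as counterscreen for MrgX1 allosteric activators; fluorescence change taken during the second addition on a kinetic imager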
HEK293 Ca cntr2: calcium response in parental HEK293 cells, primary screen, counter-screen for MrgX1 agonist project, cell-based, Fluo-4 calcium flux, duplicate, agonist mode | shares compounds with MrgX1 antag | Fluo-4 calcium fluorescence (FDSS); stronger effect = higher value | fluorescence ratio F(max-min)/F0 at 10 µM | 4,000 tested, 8.7% active;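 active = calcium fluorescence ratio at least three times the spread of buffer wells, meaning a non-specific response in parental cells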
Numbers stand for hits; – = inactive; · = no result shown.

SMILES | RGS4 block | MrgX1 antag | MrgX1 allo act | MrgX1 agonist | Hep lipid drop | RGS4 act | MrgX1 ant reconf | HEK293 Ca flux | HEK293 Ca counter | HEK293 Ca cntr2
COc1ccc(-n2nc3c(c2NC(=O)CCCl)CSC3)cc1 | – | – | – | – | – | – | · | · | · | ·
CC(NC(=O)NC(N)=O)(C(F)(F)F)C(F)(F)F | – | -5.19 | – | – | · | – | – | – | – | –
COc1cc(OC)c(C(=O)OCC(=O)N(Cc2ccccc2)C(C)(C)C)cc1OC | – | – | – | – | – | – | · | · | · | ·
CCOC(=O)C1CCN(c2ncnc3c2cnn3-c2ccccc2)CC1 | – | -5 | – | – | – | – | – | – | – | –
c1ccc(CNc2nc3ccccc3n2CCN2CCOCC2)nc1 | – | -4.7 | – | – | · | – | – | – | – | –
Cc1ccc(NC(=O)CN2c3cccc4cccc(c34)S2(=O)=O)cc1S(=O)(=O)N1CCOCC1 | – | – | – | – | – | – | · | · | · | ·
COc1ccc(-c2cc(-c3nnc(COC(=O)CC4CC5CCC4C5)o3)c3ccccc3n2)cc1OC (stereo not drawn) | – | – | – | – | – | – | · | · | · | ·
COc1ccc(CNc2nc(-c3ccccc3)nn2C(=O)c2cccs2)cc1 | – | -4.88 | – | – | – | – | – | – | – | 54.6
O=C(Nc1ccc(Br)cc1)c1ccc(F)c(S(=O)(=O)NCc2cccs2)c1 | – | -5.34 | – | – | – | – | – | – | – | 46.9
CCCn1cc(SCC(=O)NCc2ccco2)c2ccccc21 | – | -9 | – | – | – | – | – | – | – | –
CCOC(=O)c1c(-c2ccc(OC)cc2)csc1/N=C/C1=C(O)CCCC1=O | – | – | – | – | – | – | · | · | · | ·
Cc1ccc(-c2nnc(SCC(N)=O)n2C)cc1 | – | -4.95 | – | – | – | – | – | – | – | –
CCOC(=O)c1ccc(NC(=O)c2ccc[n+]([O-])c2)cc1 | – | – | – | – | – | – | · | · | · | ·
COc1ccc(CCNC(=O)C2CCCN2S(=O)(=O)c2ccc(F)cc2)cc1OC (stereo not drawn) | – | -9.02 | – | – | – | – | – | – | – | –
C=CCOc1ccc(CN(C)C(=O)CNC(=O)c2ccc(-c3ccccc3)cc2)cc1 | – | – | – | – | – | – | · | · | · | ·
CN(C(=O)COC(=O)c1cccnc1Nc1cccc(C(F)(F)F)c1)C1CCS(=O)(=O)C1 (stereo not drawn) | – | -5.74 | – | – | – | – | – | – | – | –
CC(=O)Nc1ccc(Nc2nc(C)c([N+](=O)[O-])c(Nc3ccc(NC(C)=O)cc3)n2)cc1 | – | -22 | – | – | – | – | 82% | – | – | –
Cc1cccc(COc2ccccc2C(=O)NC2CCC(O)CC2)c1 (stereo not drawn) | – | -10.4 | – | – | · | – | – | – | – | –
Cc1ccc2c(c1)sc(-c1ccc(N(C)C)cc1)[n+]2C | – | -11 | – | – | – | – | – | 0.66 | – | –
O=C1CNC(=S)N1CCCc1ccccc1 | – | – | – | – | – | – | · | · | · | ·
